Source: ChEMBL document CHEMBL1127785, “[[omega-(Heterocyclylamino)alkoxy]benzyl]-2,4-thiazolidinediones as potent antihyperglycemic agents” (1994)
The source made the active and inactive calls. The rule behind the calls is not given here.

Columns and labels:
Mus musculus [1] = test: Percent reduction in area under glucose tolerance curve (AUC) was determined at 30 umol/kg dose of diet in mice; IA = No significant activity; type: functional, organism-based
How it was run: (§1)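 C57 Bl/6 ob/ob mice, 9–10 weeks old at purchase, 6–8 per group, kept at 26 ± 2 °C on a 12 h light/dark cycle. Compound was mixed into powdered diet, given fresh daily for 8 days. Mice were then fasted 5 h and given oral glucose 3 g/kg. Tail blood glucose was measured at 0, 45, 90 and 135 min by hexokinase/G6PDH. Read-out is % AUC reduction vs controls (trapezoid rule), Student's t-test.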

Mus musculus [2] = test: Percent reduction in area under glucose tolerance curve at 300 uM/kg dose in diet of mice.; type: functional; how it was run: as §1
Mus musculus [3] = test: Percent reduction in area under glucose tolerance curve (AUC) was determined at 30 umol/kg dose of diet in mice; type: functional; how it was run: as §1
Mus musculus [4] = test: Percent reduction in area under glucose tolerance curve (AUC) was determined at 300 umol/kg dose of diet in mice; IA = No significant activity; type: functional, organism-based; how it was run: as §1
Mus musculus [5] = test: Percent reduction in area under glucose tolerance curve (AUC) was determined at 3000 umol/kg dose of diet in mice; type: functional; how it was run: as §1
Mus musculus [6] = test: Percent reduction in area under glucose tolerance curve (AUC) was determined at 3 umol/kg dose of diet in mice; IA = No significant activity; type: functional, organism-based; how it was run: as §1
Mus musculus [7] = test: Percent reduction in area under glucose tolerance curve (AUC) was determined at 10 umol/kg dose of diet in mice; type: functional; how it was run: as §1
Mus musculus [8] = test: Percent reduction in area under glucose tolerance curve at 100 uM/kg dose in diet of mice.; type: functional; how it was run: as §1
Mus musculus [9] = organism: Mus musculus; test: No significant effect dose level on blood hemoglobin; type: functional
How it was run: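 Blood hemoglobin content was measured in C57 Bl/6 ob/ob mice after 8 days of compound given by dietary admixture. The value is the highest dose (µmol/kg of diet) with no significant reduction in blood hemoglobin.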

Mus musculus [10] = organism: Mus musculus; test: Antihyperglycemic potency dose producing approximately 25% reduction in area under glucose tolerance curve; type: functional; how it was run: as §1
Mus musculus [11] = test: Percent reduction in area under glucose tolerance curve (AUC) was determined at 3 umol/kg dose of diet in mice; type: functional; how it was run: as §1
[12] = Selectivity ratio for Antihyperglycemic potency dose and No significant effect dose; type: functional
Mus musculus [13] = test: Percent reduction in area under glucose tolerance curve (AUC) was determined at 1000 umol/kg dose of diet in mice; IA = No significant activity; type: functional, organism-based; how it was run: as §1
Mus musculus [14] = test: Percent reduction in area under glucose tolerance curve (AUC) was determined at 100 umol/kg dose of diet in mice; IA = No significant activity; type: functional, organism-based; how it was run: as §1
Mus musculus [15] = test: Percent reduction in area under glucose tolerance curve (AUC) was determined at 10 umol/kg dose of diet in mice; IA = No significant activity; type: functional, organism-based; how it was run: as §1

## CN(CCOc1ccc(CC2SC(=O)NC2=O)cc1)C(=O)NCc1ccccc1 (stereo not drawn)
Mus musculus [1]
  Reduction: Not significant
Mus musculus [2]
  Reduction: 41%

## CC(=O)N(CCOc1ccc(CC2SC(=O)NC2=O)cc1)c1ncccn1 (stereo not drawn)
Mus musculus [3]
  Reduction: 19%

## CN(CCOc1ccc(CC2SC(=O)NC2=O)cc1)C(=O)Nc1ccccc1 (stereo not drawn)
Mus musculus [2]
  Reduction: 27%

## CN(CCOc1ccc(/C=C2\SC(=O)NC2=O)cc1)c1ccccn1
Mus musculus [1]
  Reduction: inactive
Mus musculus [2]
  Reduction: 47%

## CC1(COc2ccc(CC3SC(=O)NC3=O)cc2)CCCCC1 (stereo not drawn) [CIGLITAZONE]
Mus musculus [4]
  Reduction: inactive
Mus musculus [5]
  Reduction: 41%

## CN(CCOc1ccc(CC2SC(=O)NC2=O)cc1)c1ncccc1Cl (stereo not drawn)
Mus musculus [3]
  Reduction: 15%
Mus musculus [2]
  Reduction: 40%

## CN(CCOc1ccc(CC2SC(=O)NC2=O)cc1)c1nc2ccccc2s1 (stereo not drawn)
Mus musculus [6]
  Reduction: Not significant
Mus musculus [2]
  Reduction: 66%
Mus musculus [7]
  Reduction: 36%
Mus musculus [8]
  Reduction: 51%

## CN(CCSc1ccc(CC2SC(=O)NC2=O)cc1)c1nc2ccccc2o1 (stereo not drawn)
Mus musculus [8]
  Reduction: 20%

## CN(CCOc1ccc(CC2CC(=O)NC2=O)cc1)c1nc2ccccc2o1 (stereo not drawn)
Mus musculus [4]
  Reduction: Not significant

## CC(CN(C)c1nc2ccccc2o1)Oc1ccc(CC2SC(=O)NC2=O)cc1 (stereo not drawn)
Mus musculus [4]
  Reduction: Not significant

## CN(CCOc1ccc(CC2SC(=O)NC2=O)cc1)c1ncccn1 (stereo not drawn)
Mus musculus [9]
  Dose: 100 µM/kg
Mus musculus [10]
  Dose: 10 µM/kg
Mus musculus [11]
  Reduction: 18%
Mus musculus [7]
  Reduction: 18%
Mus musculus [8]
  Reduction: 43%
[12]
  Selectivity ratio: 10

## O=C1NC(=O)C(Cc2ccc(OCCNc3nc4ccccc4o3)cc2)S1 (stereo not drawn)
Mus musculus [1]
  Reduction: Not significant
Mus musculus [8]
  Reduction: 44%

## CN(CCCCOc1ccc(CC2SC(=O)NC2=O)cc1)c1nc2ccccc2o1 (stereo not drawn)
Mus musculus [1]
  Reduction: Not significant
Mus musculus [2]
  Reduction: 25%

## O=C(NCCOc1ccc(CC2SC(=O)NC2=O)cc1)Nc1ccc(F)cc1 (stereo not drawn)
Mus musculus [13]
  Reduction: Not significant

## O=C1NC(=O)C(Cc2ccc(OCCNc3ncccn3)cc2)S1 (stereo not drawn)
Mus musculus [3]
  Reduction: 15%

## CN(CCOc1ccc(CC2SC(=O)NC2=O)cc1)c1nc(-c2ccccc2)cs1 (stereo not drawn)
Mus musculus [1]
  Reduction: Not significant
Mus musculus [8]
  Reduction: 34%

## CC(COc1ccc(CC2SC(=O)NC2=O)cc1)N(C)c1nc2ccccc2o1 (stereo not drawn)
Mus musculus [14]
  Reduction: Not significant
Mus musculus [2]
  Reduction: 38%

## CN(CCOc1ccc(CC2[Se]C(=O)NC2=O)cc1)c1nc2ccccc2o1 (stereo not drawn)
Mus musculus [15]
  Reduction: Not significant
Mus musculus [8]
  Reduction: 45%

## Cc1ccc(N(C)CCOc2ccc(CC3SC(=O)NC3=O)cc2)nc1 (stereo not drawn)
Mus musculus [3]
  Reduction: 18%
Mus musculus [2]
  Reduction: 35%
Mus musculus [8]
  Reduction: 19%

## O=C(NCCOc1ccc(CC2SC(=O)NC2=O)cc1)Nc1ccc(Cl)c(Cl)c1 (stereo not drawn)
Mus musculus [4]
  Reduction: Not significant

## Cc1sc(N(C)CCOc2ccc(CC3SC(=O)NC3=O)cc2)nc1-c1ccccc1 (stereo not drawn)
Mus musculus [3]
  Reduction: 20%
Mus musculus [15]
  Reduction: Not significant
Mus musculus [8]
  Reduction: 37%

## Cc1nc(N(C)CCOc2ccc(CC3SC(=O)NC3=O)cc2)sc1C (stereo not drawn)
Mus musculus [3]
  Reduction: 47%
Mus musculus [15]
  Reduction: Not significant

## CN(CC(Oc1ccc(CC2SC(=O)NC2=O)cc1)c1ccccc1)c1nc2ccccc2o1 (stereo not drawn)
Mus musculus [1]
  Reduction: Not significant

## Cc1ccnc(N(C)CCOc2ccc(CC3SC(=O)NC3=O)cc2)c1 (stereo not drawn)
Mus musculus [6]
  Reduction: Not significant
Mus musculus [3]
  Reduction: 34%
Mus musculus [2]
  Reduction: 41%

## O=C(NCCOc1ccc(CC2SC(=O)NC2=O)cc1)Nc1ccc(Cl)cc1 (stereo not drawn)
Mus musculus [4]
  Reduction: Not significant

## CN(CCOc1ccc(CC2SC(=O)NC2=O)cc1)c1nccs1 (stereo not drawn)
Mus musculus [15]
  Reduction: Not significant
Mus musculus [8]
  Reduction: 58%

## O=C1NC(=O)C(Cc2ccc(OCCN(Cc3ccccc3)c3nc4ccccc4s3)cc2)S1 (stereo not drawn)
Mus musculus [14]
  Reduction: Not significant
Mus musculus [2]
  Reduction: 56%
